The record followed here is ChEMBL document CHEMBL1129426, “5-Lipoxygenase inhibitors: synthesis and structure-activity relationships of a series of 1-aryl-2H,4H-tetrahydro-1,2,4-triazin-3-ones” (J Med Chem, 1996).

Calls of active or inactive are those of the source. The rule behind the calls is not given here.

The subject of one data set is Rattus norvegicus. In words: In vivo inhibition of rat anaphylaxis leukotriene formation from peritoneal fluids, 1 hr after an oral dose of 200 uM/Kg. Format: functional. The gist of the method: (§1)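 Rats given 200 µmol/kg orally 1 h before antibody-antigen challenge inducing peritoneal leukotriene biosynthesis; LTE4 in peritoneal fluid measured. Mean of eight rats; percent inhibition versus control group mean; significance by one-way ANOVA with Tukey's multiple comparison.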
The term ED50 denotes the dose at which the effect has come halfway, by size or by number of responders. `O=C1NCCN(c2cccc(Br)n2)N1` yielded an ED50 of 41 mg/kg.

Tested on in the next data set: not listed separately
In words: Plasma Tmax in rat (PO dose). Format: ADME, organism-based. The procedure, abridged: (§2)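 Rats dosed by oral gavage at 200 µmol/kg. Tail-vein blood drawn at about 1 h intervals; plasma analysed by HPLC. Mean of data from two animals.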
By Tmax is commonly meant the time at which the peak concentration occurs. For the molecule `CC1CN(c2cccc(-c3ccco3)c2)NC(=O)N1` (configuration not stated), the Tmax is 1 h.

In the case of `Cc1ccccc1N1CCNC(=O)N1`, the time of peak concentration (Tmax) is 2.1 h.

Consider `CC1(C)CN(c2ccccc2)NC(=O)N1`, for which the time to peak (Tmax) was 2.2 h.

For `CC1CN(c2cccc(Cl)n2)NC(=O)N1` (configuration not stated), the Tmax was found to be 2 h.

Take `O=C1NCCN(c2cccc(Br)n2)N1`: the Tmax is 1 h.

The target in a further data set is T1, Polyunsaturated fatty acid 5-lipoxygenase (Rattus norvegicus, UniProt P12527).
T1 sequence (P12527 whole entry): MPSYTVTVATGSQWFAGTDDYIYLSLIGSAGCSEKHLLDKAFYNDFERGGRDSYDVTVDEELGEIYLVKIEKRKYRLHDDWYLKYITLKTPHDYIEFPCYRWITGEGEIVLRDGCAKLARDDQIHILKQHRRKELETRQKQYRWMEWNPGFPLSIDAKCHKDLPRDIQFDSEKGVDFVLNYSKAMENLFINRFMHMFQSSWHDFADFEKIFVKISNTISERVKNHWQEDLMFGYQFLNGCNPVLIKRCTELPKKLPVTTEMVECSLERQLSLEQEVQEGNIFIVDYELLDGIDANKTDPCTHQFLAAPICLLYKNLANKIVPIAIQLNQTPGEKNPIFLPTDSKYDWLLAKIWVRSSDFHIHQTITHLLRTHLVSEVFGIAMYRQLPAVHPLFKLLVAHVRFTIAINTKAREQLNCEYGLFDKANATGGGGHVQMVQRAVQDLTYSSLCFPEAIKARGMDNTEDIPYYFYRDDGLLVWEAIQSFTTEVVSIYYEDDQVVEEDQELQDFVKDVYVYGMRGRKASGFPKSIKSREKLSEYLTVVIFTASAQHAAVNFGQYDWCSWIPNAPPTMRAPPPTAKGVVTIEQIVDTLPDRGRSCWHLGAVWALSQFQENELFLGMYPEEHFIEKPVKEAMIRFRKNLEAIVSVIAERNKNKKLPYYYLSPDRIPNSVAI
In words: Inhibition of 5-lipoxygenase catalysis in rat basophilic leukemia (RBL) cells by measuring 5-HETE product formation. Format: cell-based, RBL-1. The procedure, abridged: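 Crude 20000g supernatant from sonicated rat basophilic leukemia cells used as 5-LO source; 5-HETE product formation measured.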
A word on the IC50: it is the point on the concentration scale where inhibition reaches its midpoint. Turning to `CC1CN(c2cccc(-c3ccco3)c2)NC(=O)N1` (configuration not stated), the IC50 is 4.8 µM.

Take `Cc1ccccc1N1CCNC(=O)N1`: the half-inhibitory concentration (IC50) was 386 µM.

In the case of `CC1(C)CN(c2ccccc2)NC(=O)N1`, 6.8 µM corresponded to half-maximal inhibition (IC50).

In turn, `CC1CN(c2cccc(Cl)n2)NC(=O)N1` (configuration not stated) displayed an IC50 of 3.5 µM.

Molecule `O=C1NCCN(c2cccc(Br)n2)N1` registered an IC50 of 3.5 µM.

In a further data set the test system is Rattus norvegicus. In words: In vivo inhibition of rat anaphylaxis leukotriene formation from peritoneal fluids, 1 hr after an oral dose of 200 uM/Kg; Not significant. Format: functional, organism-based. The gist of the method: as §1
Consider `CC1CN(c2cccc(-c3ccco3)c2)NC(=O)N1` (configuration not stated), for which the ED50 entry is “inactive”.

On to `Cc1ccccc1N1CCNC(=O)N1`, for which the ED50 entry was “inactive”.

For the molecule `CC1(C)CN(c2ccccc2)NC(=O)N1`, the ED50 entry is “inactive”.

For the molecule `CC1CN(c2cccc(Cl)n2)NC(=O)N1` (configuration not stated), the ED50 result is “inactive”.

Turning to `O=C1NC(Oc2ccccc2)CN(c2ccccc2)N1` (configuration not stated), the ED50 result was “inactive”.

Take `O=C1NC(Oc2ccc(F)cc2)CN(c2ccccc2)N1` (configuration not stated): the ED50 entry is “inactive”.

Tested on in another data set: not listed separately
In words: Plasma Cmax in rat (PO dose). Format: ADME, organism-based. More on the design: route oral. The procedure, abridged:
as §2
A word on the Cmax: it is the peak of the concentration-time curve. Molecule `CC1CN(c2cccc(-c3ccco3)c2)NC(=O)N1` (configuration not stated) gave a Cmax of 7 µM.

`Cc1ccccc1N1CCNC(=O)N1`: the maximum concentration (Cmax) stood at 78 µM.

The molecule `CC1(C)CN(c2ccccc2)NC(=O)N1` yielded a Cmax of 20 µM.

`CC1CN(c2cccc(Cl)n2)NC(=O)N1` (configuration not stated): the highest level (Cmax) was 48 µM. This Cmax is about 2.4-fold higher than that of the molecule before.

In turn, `O=C1NCCN(c2cccc(Br)n2)N1` displayed a Cmax of 79 µM.

A further data set deals with T2, Polyunsaturated fatty acid 5-lipoxygenase (Homo sapiens, UniProt P09917).
T2 sequence (P09917 whole entry): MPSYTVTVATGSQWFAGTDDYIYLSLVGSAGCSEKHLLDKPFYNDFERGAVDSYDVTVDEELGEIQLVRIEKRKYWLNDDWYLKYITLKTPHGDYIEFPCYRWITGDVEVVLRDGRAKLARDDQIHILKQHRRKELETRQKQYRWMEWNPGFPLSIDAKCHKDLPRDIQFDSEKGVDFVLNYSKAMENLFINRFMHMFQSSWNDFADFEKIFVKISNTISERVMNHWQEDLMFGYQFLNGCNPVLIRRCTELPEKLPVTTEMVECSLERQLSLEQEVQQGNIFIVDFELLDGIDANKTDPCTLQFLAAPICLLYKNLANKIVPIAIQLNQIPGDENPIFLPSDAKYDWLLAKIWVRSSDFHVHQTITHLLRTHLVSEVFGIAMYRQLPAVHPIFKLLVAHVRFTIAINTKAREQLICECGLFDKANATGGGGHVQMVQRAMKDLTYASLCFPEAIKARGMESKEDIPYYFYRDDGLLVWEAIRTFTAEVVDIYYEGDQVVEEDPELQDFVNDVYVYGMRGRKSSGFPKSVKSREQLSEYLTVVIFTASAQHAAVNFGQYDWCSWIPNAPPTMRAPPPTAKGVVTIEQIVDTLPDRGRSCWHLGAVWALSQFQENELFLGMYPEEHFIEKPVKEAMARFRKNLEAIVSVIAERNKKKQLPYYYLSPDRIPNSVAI
In words: In vitro 5-lipoxygenase inhibitory activity against calcium ionophore (A23187) induced LTB4 formation in human whole blood.
`CC1CN(c2cccc(-c3ccco3)c2)NC(=O)N1` (configuration not stated): the IC50 was 8.4 µM.

On to `CC1CN(c2cccc(Cl)n2)NC(=O)N1` (configuration not stated), for which the IC50 was 1.6 µM.

Take `O=C1NC(Oc2ccccc2)CN(c2ccccc2)N1` (configuration not stated): the half-maximal inhibitory concentration (IC50) was found to be 2.6 µM.

Consider `O=C1NC(Oc2ccc(F)cc2)CN(c2ccccc2)N1` (configuration not stated), for which the 50% inhibitory concentration (IC50) was 2.6 µM.

For `O=C1NCCN(c2cccc(Br)n2)N1`, the half-inhibitory concentration (IC50) came out at 4.6 µM.
